Active and inactive are the calls of the source. The calls are words filed in the database; no cut-off is given here.
Key:
[1] = biological target: T1, NAD-dependent protein deacetylase sirtuin-3, mitochondrial (Homo sapiens) (UniProt Q9NTG7); assay: Substrate activity at recombinant human SIRT3 assessed as decrotonylation by measuring increase in fluorescence intensity at 10 uM in presence of NAD+ by fluorescence photometric method
T1 sequence (whole entry): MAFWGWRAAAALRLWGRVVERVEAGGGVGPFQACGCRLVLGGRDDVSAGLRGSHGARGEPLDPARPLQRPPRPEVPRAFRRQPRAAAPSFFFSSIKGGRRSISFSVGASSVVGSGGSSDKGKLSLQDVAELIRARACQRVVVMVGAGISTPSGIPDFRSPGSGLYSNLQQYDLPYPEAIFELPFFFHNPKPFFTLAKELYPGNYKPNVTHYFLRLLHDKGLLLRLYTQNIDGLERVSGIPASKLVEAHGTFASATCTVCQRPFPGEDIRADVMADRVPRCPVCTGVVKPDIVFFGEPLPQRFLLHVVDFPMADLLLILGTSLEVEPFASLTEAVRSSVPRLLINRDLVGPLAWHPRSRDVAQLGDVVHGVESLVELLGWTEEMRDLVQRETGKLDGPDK
Method in brief: (§1)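 Recombinantly expressed, purified sirtuin (40 ng/μl) incubated with probe (10 μM, from 5 mM DMSO stock) and NAD+ at 37 °C in 20 mM HEPES pH 8.0 with 1 mM MgCl2, 2.7 mM KCl, 150 mM NaCl. Fluorescence read with excitation 480 nm, emission 545 nm.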

[2] = biological target: NAD-dependent protein deacylase sirtuin-6 (Homo sapiens) (UniProt Q8N6T7); assay: Substrate activity at recombinant human SIRT6 assessed as decrotonylation by measuring increase in fluorescence intensity at 10 uM in presence of NAD+ by fluorescence photometric method; method in brief: as §1
[3] = biological target: NAD-dependent protein deacylase sirtuin-5, mitochondrial (Homo sapiens) (UniProt Q9NXA8); assay: Substrate activity at recombinant human SIRT5 assessed as decrotonylation by measuring increase in fluorescence intensity at 10 uM in presence of NAD+ by fluorescence photometric method; method in brief: as §1
[4] = biological target: T2, NAD-dependent protein deacetylase sirtuin-1 (Homo sapiens) (UniProt Q96EB6); assay: Substrate activity at recombinant human SIRT1 assessed as decrotonylation by measuring increase in fluorescence intensity at 10 uM in presence of NAD+ by fluorescence photometric method; method in brief: as §1
T2 sequence (whole entry): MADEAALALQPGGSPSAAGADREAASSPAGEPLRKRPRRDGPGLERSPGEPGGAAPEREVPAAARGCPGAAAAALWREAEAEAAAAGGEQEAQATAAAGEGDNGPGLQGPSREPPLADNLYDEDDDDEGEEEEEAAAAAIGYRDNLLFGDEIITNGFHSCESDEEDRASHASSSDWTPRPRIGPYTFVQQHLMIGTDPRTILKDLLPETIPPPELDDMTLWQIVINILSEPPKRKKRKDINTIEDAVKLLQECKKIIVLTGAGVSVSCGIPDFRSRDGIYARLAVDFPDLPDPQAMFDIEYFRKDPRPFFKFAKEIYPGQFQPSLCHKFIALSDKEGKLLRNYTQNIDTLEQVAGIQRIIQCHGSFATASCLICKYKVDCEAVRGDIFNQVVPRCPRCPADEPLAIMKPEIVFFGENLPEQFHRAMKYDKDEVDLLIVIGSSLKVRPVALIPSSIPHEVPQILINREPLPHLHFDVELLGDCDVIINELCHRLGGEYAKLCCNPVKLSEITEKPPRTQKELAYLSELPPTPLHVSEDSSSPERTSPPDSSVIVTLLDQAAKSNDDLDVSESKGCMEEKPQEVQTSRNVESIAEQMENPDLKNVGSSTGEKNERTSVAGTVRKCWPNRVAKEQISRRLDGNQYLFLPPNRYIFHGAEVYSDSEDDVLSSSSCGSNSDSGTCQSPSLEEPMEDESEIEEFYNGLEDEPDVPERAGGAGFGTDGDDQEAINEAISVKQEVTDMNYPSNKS

[5] = biological target: T3, NAD-dependent protein deacetylase sirtuin-2 (Homo sapiens) (UniProt Q8IXJ6); assay: Substrate activity at recombinant human SIRT2 assessed as decrotonylation by measuring absorption peak for formation of N-NBD at 10 uM measured after 3 hrs in presence of NAD+ by UV-VS absorption spectra analysis
T3 sequence (whole entry): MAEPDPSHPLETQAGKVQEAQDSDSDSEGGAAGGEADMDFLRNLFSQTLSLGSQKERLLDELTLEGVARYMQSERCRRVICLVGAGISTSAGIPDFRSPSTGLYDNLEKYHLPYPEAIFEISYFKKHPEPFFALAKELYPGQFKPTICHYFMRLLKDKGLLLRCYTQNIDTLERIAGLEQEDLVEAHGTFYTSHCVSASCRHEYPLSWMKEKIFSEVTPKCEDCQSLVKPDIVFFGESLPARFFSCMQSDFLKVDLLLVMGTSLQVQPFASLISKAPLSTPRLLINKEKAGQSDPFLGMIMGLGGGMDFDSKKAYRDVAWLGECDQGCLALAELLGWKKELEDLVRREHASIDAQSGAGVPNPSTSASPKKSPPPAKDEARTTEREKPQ
Method in brief: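 Probe (10 μM, from 5 mM DMSO stock) reacted with recombinant purified Sirt2 (40 ng/μl) and 200 μM NAD+ in 20 mM HEPES pH 8.0 (1 mM MgCl2, 2.7 mM KCl, 150 mM NaCl) at 37 °C for 3 h. Absorbance spectra collected from 300 to 550 nm before and after the reaction.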

[6] = Binding affinity to lysine at 10 uM by fluorescence photometric method
Method in brief: (§2)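 Interferent test: probe at 10 μM treated with each species (amino acids, butylamine) at 100 μM, no enzyme; fluorescence spectra of the reaction mixtures recorded (excitation 480 nm).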

[7] = biological target: T3, NAD-dependent protein deacetylase sirtuin-2 (Homo sapiens); assay: Substrate activity at recombinant human SIRT2 assessed as decrotonylation by measuring increase in fluorescence intensity at 10 uM in presence of NAD+ by fluorescence photometric method; conditions: time hrs <=3, TDE = time-dependent effect; method in brief: as §1
[8] = biological target: T3, NAD-dependent protein deacetylase sirtuin-2 (Homo sapiens); assay: Substrate activity at recombinant human SIRT2 assessed as decrotonylation by measuring increase in fluorescence intensity at 10 uM measured after 3 hrs in presence of NAD+ by fluorescence photometric method relative to control
Method in brief: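 Probe (10 μM) incubated 3 h at 37 °C with recombinant Sirt2 (40 ng/μl) and 200 μM NAD+ in 20 mM HEPES pH 8.0 with salts. Emission scanned 510–600 nm (excitation 480 nm, slit 5 nm). Signal compared with controls lacking enzyme and/or NAD+, and with probe alone; fold increase derived.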

[9] = Binding affinity to cysteine at 10 uM by fluorescence photometric method; method in brief: as §2
[10] = Binding affinity to histidine at 10 uM by fluorescence photometric method; method in brief: as §2

Sequence of NAD-dependent protein deacylase sirtuin-5, mitochondrial (Homo sapiens) (Q9NXA8 37-310 limits assumed): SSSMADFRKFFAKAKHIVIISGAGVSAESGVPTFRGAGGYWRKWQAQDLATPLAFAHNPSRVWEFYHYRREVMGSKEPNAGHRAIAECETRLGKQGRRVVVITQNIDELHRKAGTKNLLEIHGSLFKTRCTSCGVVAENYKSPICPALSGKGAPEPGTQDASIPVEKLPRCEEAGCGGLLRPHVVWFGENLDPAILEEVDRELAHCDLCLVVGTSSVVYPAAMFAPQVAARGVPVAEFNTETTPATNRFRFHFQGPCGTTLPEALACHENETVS
Sequence of NAD-dependent protein deacylase sirtuin-6 (Homo sapiens) (Q8N6T7 whole entry): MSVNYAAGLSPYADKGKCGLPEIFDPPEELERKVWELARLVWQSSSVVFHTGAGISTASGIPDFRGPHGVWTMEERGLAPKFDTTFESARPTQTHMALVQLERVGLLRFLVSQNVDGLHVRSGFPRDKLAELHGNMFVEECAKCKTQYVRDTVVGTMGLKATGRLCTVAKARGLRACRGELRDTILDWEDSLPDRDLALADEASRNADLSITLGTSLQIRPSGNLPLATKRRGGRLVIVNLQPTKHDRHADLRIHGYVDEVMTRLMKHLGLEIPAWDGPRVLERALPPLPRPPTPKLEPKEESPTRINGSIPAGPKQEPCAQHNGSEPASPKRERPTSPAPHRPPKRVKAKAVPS

Activity [1]	Activity [2]	Activity [3]	Activity [4]	Activity [5] [nm]	Activity [6]	Activity [7]	fold change (FC) [8]	Activity [9]	Activity [10]	Compound
inactive	inactive	inactive	Active							C/C=C/C(=O)NCCCC[C@H](NC(=O)CNC(=O)[C@H](CC(C)C)NC(C)=O)C(=O)NCCOCCOc1ccc([N+](=O)[O-])c2nonc12
inactive	inactive	inactive	Active	480	inactive	Tde	5	inactive	inactive	C/C=C/C(=O)NCCCC[C@H](NC(=O)OC(C)(C)C)C(=O)NCCOCCOc1ccc([N+](=O)[O-])c2nonc12

— ChEMBL document CHEMBL4732140, “Single-step fluorescent probes to detect decrotonylation activity of HDACs through intramolecular reactions” (Eur J Med Chem, 2021)
